In ChEMBL document CHEMBL1145126, “Novel derivatives of benzo[b]thieno[2,3-c]quinolones: synthesis, photochemical synthesis, and antitumor evaluation” (J Med Chem, 2003):

How the values were obtained:
[1] = test system: MCF7; experiment: In vitro inhibitory effect on growth of human MCF-7 tumor cell line; type: functional, cell-based
[2] = test system: WI-38; experiment: In vitro inhibitory effect on growth of human normal WI-38 cell line; type: functional, cell-based
[3] = test system: HBL; experiment: In vitro inhibitory effect on growth of human HBL tumor cell line; type: functional, cell-based
[4] = test system: MIA PaCa-2; experiment: In vitro inhibitory effect on growth of human MIAPaCa-2 tumor cell line; type: functional, cell-based
[5] = test system: HeLa; experiment: In vitro inhibitory effect on growth of human HeLa tumor cell line; type: functional, cell-based
[6] = test system: Caco-2; experiment: In vitro inhibitory effect on growth of human CaCo-2 tumor cell line; type: functional, cell-based
[7] = test system: HEp-2; experiment: In vitro inhibitory effect on growth of human Hep-2 tumor cell line; type: functional, cell-based
[8] = test system: Melanoma cell; experiment: Percentage of apoptotic cells after treatment of Melanoma cells with 1*10e-6 M compound for 5 hr; type: functional, Homo sapiens
Summary of the method: (§1)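 HBL melanoma cells seeded at 2 × 10^5 cells/mL, exposed after 48 h to compound for 5 h, then washed in PBS and stained with Annexin-V-FLUOS for 15 min at ambient temperature. Scored by fluorescence microscopy as apoptotic (green) cells over total cells.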

[9] = test system: Melanoma cell; experiment: Percentage of apoptotic cells after treatment of Melanoma cells with 5*10e-6 M compound for 5 hr; type: functional, Homo sapiens; summary of the method: as §1
[10] = test system: ME67.3; experiment: In vitro inhibitory effect on growth of human ME 67.3 tumor cell line; type: functional, cell-based
[11] = test system: HBL; experiment: Effect on adhesion of Melanoma cell line (HBL) at 10*10e-5 M at 3h incubation time; type: functional, Homo sapiens
Summary of the method: (§2)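 HBL melanoma cells exposed to compound at the stated concentration and time; cells still attached to the plastic substratum quantified by MTT test. Result given as ratio (%) of treated to control cells; one of three parallel experiments reported.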

[12] = test system: Melanoma cell; experiment: Percentage of apoptotic cells after treatment of Melanoma cells with 1*10e-5 M compound for 5 hr; type: functional, Homo sapiens; summary of the method: as §1
[13] = test system: HBL; experiment: Effect on adhesion of Melanoma cell line (HBL) at 5*10e-6 M at 1 hr incubation time; type: functional, Homo sapiens; summary of the method: as §2
[14] = test system: HBL; experiment: Effect on adhesion of Melanoma cell line (HBL) at 10*10e-5 M at 24 hr incubation time; type: functional, Homo sapiens; summary of the method: as §2
[15] = test system: HBL; experiment: Effect on adhesion of Melanoma cell line (HBL) at 5*10e-6 M at 2 hr incubation time; type: functional, Homo sapiens; summary of the method: as §2
[16] = test system: HBL; experiment: Effect on adhesion of Melanoma cell line (HBL) at 5*10e-6 M at 24 hr incubation time; type: functional, Homo sapiens; summary of the method: as §2
[17] = test system: HBL; experiment: Effect on adhesion of Melanoma cell line (HBL) at 5*10e-6 M at 3h incubation time; type: functional, Homo sapiens; summary of the method: as §2
[18] = test system: ME67.1; experiment: In vitro inhibitory effect on growth of human ME 67.1 tumor cell line; type: functional, cell-based
[19] = test system: HBL; experiment: Effect on adhesion of Melanoma cell line (HBL) at 10*10e-5 M at 2 hr incubation time; type: functional, Homo sapiens; summary of the method: as §2
[20] = test system: HBL; experiment: Effect on adhesion of Melanoma cell line (HBL) at 10*10e-5 M at 1 hr incubation time; type: functional, Homo sapiens; summary of the method: as §2

Compound	IC50 [1] [µM]	IC50 [2] [µM]	IC50 [3] [µM]	IC50 [4] [µM]	IC50 [5] [µM]	IC50 [6] [µM]	IC50 [7] [µM]	Apoptotic cell [8] [%]	Apoptotic cell [9] [%]	IC50 [10] [µM]	Ratio [11] [%]	Apoptotic cell [12] [%]	Ratio [13] [%]	Ratio [14] [%]	Ratio [15] [%]	Ratio [16] [%]	Ratio [17] [%]	IC50 [18] [µM]	Ratio [19] [%]	Ratio [20] [%]
CN(C)CCCn1c(=O)c2sc3cc([N+](=O)[O-])ccc3c2c2ccccc21	5.8	2.4	1.2	1.25	1	0.79	3.54													
CN(C)CCCN(C(=O)c1ccc2c(c1)sc1c(O)nc3ccccc3c12)c1ccccc1	19.5	10	0.67	4.79	34.7	4.79	3.16													
COc1ccc2c(c1)sc1c(=O)n(CCCN(C)C)c3ccccc3c12	2.2	2.3	1.58	0.51	0.85	0.47	2.96													
CN(C)CCCNC(=O)c1ccc2c(c1)sc1c(O)nc3ccccc3c12	10	4.4	1	6.6	6.3	3.8	6.6													
CN(C)CCCn1c(=O)c2sc3cc(F)ccc3c2c2ccccc21	4.6	2.9	3.98	2.5	0.65	0.98	3.16													
Cc1ccc2c(c1)sc1c(=O)n(CCCN(C)C)c3ccccc3c12	4.5	2.45	1.1	1.1	1	1.7	3.63													
CN(C)CCCn1c(=O)c2sc3ccccc3c2c2ccccc21	4.27	4.5	0.58	1.4	2.5	0.62	3.63													
COC(=O)c1ccc2c(c1)sc1c(=O)n(CCCN(C)C)c3ccccc3c12	0.59	1.6	0.35	1	1.3	0.47	0.65													
CN(C)CCCn1c(=O)c2sc3cc(C(=O)Nc4ccccc4)ccc3c2c2ccccc21	2.63	2.3	0.01	1	2.8	0.49	1.77	9	29	0.19	81	35	90	28	98	62	95	0.79	87	87
